Test results: ChEMBL document CHEMBL1921722, “In vitro and in vivo evaluation of select kahalalide F analogs with antitumor and antifungal activities” (Bioorg Med Chem, 2011)

Experiments:
[1] = tested on: MDA-MB-231; assay: Cytotoxicity against human MDA-MB-231 cells by sulforhodamine B assay; format: functional
Procedure, shortened: (§1)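 NCI Developmental Therapeutics Program 60-cell-line human tumor panel screen, run at NCI. A single-concentration pre-screen was followed by a five-concentration dose-response in 10-fold steps. GI50 is the concentration that reduces growth of treated cells to half that of untreated control cells. TGI is the concentration that completely halts growth.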

[2] = tested on: MCF7; assay: Cytotoxicity against human MCF7 cells by sulforhodamine B assay; format: functional
[3] = tested on: KM12; assay: Cytotoxicity against human KM12 cells assessed as cell growth at 80 uM by sulforhodamine B assay relative to control; format: functional; conditions: read-out: Activity
[4] = tested on: UACC-257; assay: Cytotoxicity against human UACC257 cells assessed as cell growth at 80 uM by sulforhodamine B assay relative to control; format: functional; conditions: read-out: Activity
[5] = tested on: U-251; assay: Cytotoxicity against human U251 cells assessed as cell growth at 800 nM by sulforhodamine B assay relative to control; format: functional; conditions: read-out: Activity
[6] = tested on: Malme-3M; assay: Cytotoxicity against human MALME-3M cells by sulforhodamine B assay; format: functional; procedure, shortened: as §1
[7] = tested on: HCC 2998; assay: Cytotoxicity against human HCC2998 cells assessed as cell growth at 8 nM by sulforhodamine B assay relative to control; format: functional; conditions: read-out: Activity
[8] = tested on: HCT-116; assay: Cytotoxicity against human HCT116 cells assessed as cell growth at 800 nM by sulforhodamine B assay relative to control; format: functional; conditions: read-out: Activity
[9] = tested on: OVCAR-5; assay: Cytotoxicity against human OVCAR5 cells assessed as cell growth at 8 uM by sulforhodamine B assay relative to control; format: functional; conditions: read-out: Activity
[10] = tested on: OVCAR-3; assay: Cytotoxicity against human OVCAR3 cells assessed as cell growth at 8 uM by sulforhodamine B assay relative to control; format: functional; conditions: read-out: Activity
[11] = tested on: NCI/ADR-RES; assay: Cytotoxicity against human NCI/ADR-RES cells assessed as cell growth at 8 nM by sulforhodamine B assay relative to control; format: functional; conditions: read-out: Activity
[12] = tested on: Mycobacterium intracellulare; assay: Antimicrobial activity against Mycobacterium intracellular ATCC 23068 after 5 days by MABA assay; format: functional, organism-based; conditions: ATCC 23068, 120 h
Procedure, shortened: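 M. intracellulare was tested by a modified Franzblau method. Samples were serially diluted in 20% DMSO/saline, run in duplicate, and inocula were adjusted by OD630. […] IC50 is 50% growth inhibition; MIC is the lowest concentration with no detectable growth.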

[13] = tested on: NCI-H23; assay: Cytotoxicity against human NCI-H23 cells by sulforhodamine B assay; format: functional; procedure, shortened: as §1
[14] = tested on: RPMI-8226; assay: Cytotoxicity against human RPMI8226 cells by sulforhodamine B assay; format: functional; procedure, shortened: as §1
[15] = tested on: SW-620; assay: Cytotoxicity against human SW620 cells by sulforhodamine B assay; format: functional; procedure, shortened: as §1
[16] = tested on: HOP-62; assay: Cytotoxicity against human HOP62 cells assessed as cell growth at 8 nM by sulforhodamine B assay relative to control; format: functional; conditions: read-out: Activity
[17] = tested on: SF-295; assay: Cytotoxicity against human SF295 cells assessed as cell growth at 8 uM by sulforhodamine B assay relative to control; format: functional; conditions: read-out: Activity
[18] = tested on: DU-145; assay: Cytotoxicity against human DU145 cells assessed as cell growth at 80 nM by sulforhodamine B assay relative to control; format: functional; conditions: read-out: Activity
[19] = tested on: Malme-3M; assay: Cytotoxicity against human MALME-3M cells assessed as cell growth at 8 uM by sulforhodamine B assay relative to control; format: functional; conditions: read-out: Activity
[20] = tested on: A549; assay: Cytotoxicity against human A549 cells assessed as cell growth at 800 nM by sulforhodamine B assay relative to control; format: functional; conditions: read-out: Activity
Procedure, shortened: (§2)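 Run at NCI in the DTP 60-cell-line human tumor panel by standard procedure. Compounds were first screened at a single concentration, then tested at five tenfold-spaced concentrations. GI50 is the concentration reducing treated-cell growth to half that of untreated controls; TGI is the concentration completely halting growth.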

[21] = tested on: HOP-92; assay: Cytotoxicity against human HOP92 cells assessed as cell growth at 80 uM by sulforhodamine B assay relative to control; format: functional; conditions: read-out: Activity
[22] = tested on: SK-MEL-28; assay: Cytotoxicity against human SK-MEL-28 cells by sulforhodamine B assay; format: functional; procedure, shortened: as §1
[23] = tested on: PC-3; assay: Cytotoxicity against human PC3 cells assessed as cell growth at 8 nM by sulforhodamine B assay relative to control; format: functional; conditions: read-out: Activity
[24] = tested on: HCT-116; assay: Cytotoxicity against human HCT116 cells by sulforhodamine B assay; format: functional
Procedure, shortened: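 Run by the NCI Developmental Therapeutics Program on its 60-line human tumour cell panel using the standard procedure. Compounds went through a single-concentration prescreen first, and those active by NCI criteria went on to a five-concentration growth-inhibition test. GI50 is the concentration that cuts growth of treated cells to half that of untreated control cells.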

[25] = tested on: ACHN; assay: Cytotoxicity against human ACHN cells assessed as cell growth at 8 nM by sulforhodamine B assay relative to control; format: functional; conditions: read-out: Activity; procedure, shortened: as §2
[26] = tested on: ACHN; assay: Cytotoxicity against human ACHN cells assessed as cell growth at 80 nM by sulforhodamine B assay relative to control; format: functional; conditions: read-out: Activity; procedure, shortened: as §2
[27] = tested on: T47D; assay: Cytotoxicity against human T47D cells assessed as cell growth at 80 nM by sulforhodamine B assay relative to control; format: functional; conditions: read-out: Activity
[28] = tested on: OVCAR-5; assay: Cytotoxicity against human OVCAR5 cells assessed as cell growth at 800 nM by sulforhodamine B assay relative to control; format: functional; conditions: read-out: Activity
[29] = tested on: SK-MEL-28; assay: Cytotoxicity against human SK-MEL-28 cells assessed as cell growth at 8 nM by sulforhodamine B assay relative to control; format: functional; conditions: read-out: Activity
[30] = tested on: A498; assay: Cytotoxicity against human A498 cells assessed as cell growth at 8 nM by sulforhodamine B assay relative to control; format: functional; conditions: read-out: Activity; procedure, shortened: as §2
[31] = tested on: HL-60(TB); assay: Cytotoxicity against human HL-60(TB) cells assessed as cell growth at 8 nM by sulforhodamine B assay relative to control; format: functional; conditions: read-out: Activity
[32] = tested on: UACC-62; assay: Cytotoxicity against human UACC62 cells assessed as cell growth at 8 nM by sulforhodamine B assay relative to control; format: functional; conditions: read-out: Activity
[33] = tested on: SK-OV-3; assay: Cytotoxicity against human SKOV3 cells assessed as cell growth at 80 uM by sulforhodamine B assay relative to control; format: functional; conditions: read-out: Activity
[34] = tested on: MCF7; assay: Cytotoxicity against human MCF7 cells assessed as cell growth at 8 uM by sulforhodamine B assay relative to control; format: functional; conditions: read-out: Activity
[35] = tested on: RPMI-8226; assay: Cytotoxicity against human RPMI8226 cells assessed as cell growth at 80 uM by sulforhodamine B assay relative to control; format: functional; conditions: read-out: Activity
[36] = tested on: DU-145; assay: Cytotoxicity against human DU145 cells assessed as cell growth at 8 uM by sulforhodamine B assay relative to control; format: functional; conditions: read-out: Activity; procedure, shortened: as §2
[37] = tested on: UACC-62; assay: Cytotoxicity against human UACC62 cells assessed as cell growth at 80 uM by sulforhodamine B assay relative to control; format: functional; conditions: read-out: Activity
[38] = tested on: HOP-62; assay: Cytotoxicity against human HOP62 cells assessed as cell growth at 8 uM by sulforhodamine B assay relative to control; format: functional; conditions: read-out: Activity
[39] = tested on: SK-OV-3; assay: Cytotoxicity against human SKOV3 cells assessed as cell growth at 80 nM by sulforhodamine B assay relative to control; format: functional; conditions: read-out: Activity

C/C=C1\NC(=O)[C@H](Cc2ccccc2)NC(=O)[C@@H](C(C)C)NC(=O)[C@@H]([C@@H](C)CC)NC(=O)[C@H](NC(=O)[C@H](NC(=O)[C@H](CCCNCc2ccc(F)c(C)c2)NC(=O)[C@H]2CCCN2C(=O)[C@H](NC(=O)[C@@H](NC(=O)[C@@H](NC(=O)[C@H](NC(=O)CCCC(C)C)C(C)C)[C@@H](C)O)C(C)C)C(C)C)[C@@H](C)CC)[C@@H](C)OC(=O)[C@H](C(C)C)NC1=O
GI50 [1]: 1450 nM | LC50 [1]: 6920 nM | TGI ([1]; read-out: pTGI (converted)): 3160 nM | GI50 [2]: 1260 nM | growth at 80 µM [3]: -36% | growth at 80 µM [4]: -70% | growth at 0.8 µM [5]: 27% | GI50 [6]: 1480 nM | growth at 0.008 µM [7]: 108% | growth at 0.8 µM [8]: 104% | growth at 8 µM [9]: -95% | growth at 8 µM [10]: -94% | growth at 0.008 µM [11]: 105% | IC50 [12]: > 20000 nM | MBC [12]: > 20 µM | MIC [12]: > 20 µM | GI50 [13]: 1410 nM | LC50 [13]: 5250 nM | TGI ([13]; read-out: pTGI (converted)): 2750 nM | GI50 ([14]; read-out: GI50): 885 nM | TGI ([14]; read-out: TGI): 2260 nM | GI50 ([14]; read-out: pGI50 (converted)): 891 nM | TGI ([14]; read-out: pTGI (converted)): 2240 nM | GI50 [15]: 513 nM | LC50 [15]: 3310 nM | TGI ([15]; read-out: pTGI (converted)): 1450 nM | growth at 0.008 µM [16]: 101% | growth at 8 µM [17]: -89% | growth at 0.08 µM [18]: 87% | growth at 8 µM [19]: -77% | growth at 0.8 µM [20]: -40% | growth at 80 µM [21]: -91% | GI50 [22]: 1100 nM | growth at 0.008 µM [23]: 109% | GI50 [24]: 1380 nM | LC50 [24]: 4270 nM | TGI ([24]; read-out: pTGI (converted)): 2450 nM | growth at 0.008 µM [25]: 100% | growth at 0.08 µM [26]: 100% | growth at 0.08 µM [27]: 90% | growth at 0.8 µM [28]: 55% | growth at 0.008 µM [29]: 97% | growth at 0.008 µM [30]: 102% | growth at 0.008 µM [31]: 91% | growth at 0.008 µM [32]: 103% | growth at 80 µM [33]: -75% | growth at 8 µM [34]: -53% | growth at 80 µM [35]: -21% | growth at 8 µM [36]: -100% | growth at 80 µM [37]: -91% | growth at 8 µM [38]: -93% | growth at 0.08 µM [39]: 105%
